Screening data (PubChem BioAssay)
This is a sample that favours compounds with a hit; in the whole collection about 3.8% have one here.
KCNQ1 inh: blocks the human KCNQ1 potassium channel; B-score at 10 µM; P51787; AID 2642; CHO-K1 KCNQ1, FluxOR thallium flux fluorescence; active compounds read high; actives 1.3% (n = 310,000);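 active = compounds whose thallium flux B-score, printed positive for inhibition, exceeds three library SD while starting fluorescence stays within three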;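 note: channel opened by potassium depolarization with thallium stimulus after 20 min compound exposure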
KCNK9 block: inhibitors of human KCNK9 two-pore domain potassium channel; B-score at 10 µM; HEK293 KCNK9, FluxOR thallium flux fluorescence; active compounds read low; actives 1.2% (n = 310,000); Q9NPC2;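 active = ratio B-score over 3 SD below the library mean, with starting fluorescence within 5 SD of its mean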;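 note: negative B-score means less thallium flux so channel inhibition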
Kir21 block: blocks the mouse Kir2.1 inward-rectifier potassium channel; P35561; HEK293-Kir2.1, FluxOR thallium flux fluorescence; active compounds read low; B-score at 10 µM; actives 0.85% (n = 310,000); AID 1672;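 active = fluorescence ratio B-score at or below minus 3 SD of library scores, with starting-brightness B-score within 2 SD, cut at about -4.2 in these data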;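 note: channel flux triggered by added potassium and thallium sulfate stimulus; B-score of peak minus minimum fluorescence over baseline after thallium stimulus; more negative B-score means stronger Kir2.1 block with less thallium influx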
KCNK3 block: human KCNK3 channel inhibition, primary screen | B-score at 10 µM | AID 602410 | actives 0.84% (n = 340,000) | O14649 | CHO-KCNK3 thallium flux, FluxOR fluorescence; active compounds read low;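 active = B-score under library mean minus 4 SD, starting fluorescence ratio at most library mean plus 5 SD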;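 note: more negative B-score means stronger inhibition of thallium flux through KCNK3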
KCNQ1 act: potentiators or activators of human KCNQ1 potassium channel. B-score at 10 µM. CHO-K1 KCNQ1, thallium flux FluxOR fluorescence; active compounds read high. P51787. actives 0.35% (n = 310,000);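 active = fluorescence ratio B-score, a plate-corrected score, at least three library SD, with initial intensity B-score within 5 SD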
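assay system = KCNQ1-transfected CHO-K1 cells | medium = assay buffer with matched DMSO | probe or stimulus = depolarizing K+/Tl+ stimulus, K2SO4 and Tl2SO4 each 12.5 mM in 5x stock | dosing = single dose | incubation = dye 90 min, compound 20 min, room temperature | detection = kinetic FluxOR fluorescence, 10 s baseline plus 110 s post-stimulus | evaluation = ratio B score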
hERG rescue: compounds protecting human hERG from proarrhythmic drug block. actives 0.51% (n = 310,000). Q12809. activation (rescue from dofetilide block), less the hit threshold, % at 10 µM. CHO-hERG, FluxOR thallium flux, dofetilide IC70 present. AID 1511;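 active = activation above the mean of controls blocked by dofetilide plus 5 SD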;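 note: thallium influx through hERG after potassium depolarization seen as dye fluorescence rise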
KCNQ1 inh valid: reconfirmed blocker of the human KCNQ1 potassium channel. inhibition, % at 10 µM. actives 93% (n = 1,600). shares compounds with KCNQ1 inh. KCNQ1 cell line, FluxOR thallium flux fluorescence;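 active = primary screen active, with duplicate mean exceeding buffer control mean plus 3 SD of buffer wells, cut at about 28% in these data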
CHO Tl flux: counter-screen for KCNQ1 inhibitors: effect in parental CHO cells | shares compounds with KCNQ1 inh | parental CHO-K1, FluxOR thallium flux fluorescence ratio; active compounds read low; zero means no signal rise above baseline | fluorescence ratio (Tl flux) at 10 µM | actives 21% (n = 1,600);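 active = mean of duplicate thallium-flux fluorescence ratios in parental host cells more than 5 SD below the buffer control mean, cut at about 0.38 in these data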;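 note: ratio is peak minus minimum fluorescence divided by baseline fluorescence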
KCNQ1 ephys val: human KCNQ1 inhibition validated by electrophysiology; calls only at 10 µM; KCNQ1-CHO cells, automated patch clamp current; shares compounds with KCNQ1 inh; actives 20% (n = 490);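 active = KCNQ1 current drop exceeding 3 SD of negative control wells, seen in both duplicate runs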;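 note: steady state current during a 2 s step from -80 to +40 mV; negative values mean current inhibition and positive values mean potentiation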
KCNQ2 inh: rat KCNQ2 inhibition in KCNQ1 inhibitor specificity screen | shares compounds with KCNQ1 inh | KCNQ2 cells, FluxOR thallium flux fluorescence | inhibition, % at 10 µM | actives 71% (n = 1,600) | AID 651746;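 active = mean percent inhibition of the KCNQ2 thallium signal more than 5 SD above the buffer-only control wells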;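 note: KCNQ2 expressed in CHO cells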
KCNQ1 KCNE1 spec: selectivity of KCNQ1 inhibitors: inhibition of human KCNQ1/KCNE1 channel; shares compounds with KCNQ1 inh; actives 77% (n = 1,600); KCNQ1/KCNE1 cells, FluxOR thallium flux fluorescence; AID 652147; inhibition, % at 10 µM;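 active = mean percent inhibition of duplicate wells above the buffer-only control mean plus 3 SD of those controls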
Each line names hits and unclear results; the compound was inactive in the other large screens (follow-up assays come after a bar, where shown).

CCOC(=O)c1cc(C(C)(C)C)oc1CNC(=O)c1c(C)oc2c1CCCC2	KCNQ1 inh 10 | KCNQ1 inh valid 141 | CHO Tl flux inactive | KCNQ1 ephys val inactive | KCNQ2 inh 120% | KCNQ1 KCNE1 spec 142%
c1ccc(-c2nc(N3CCCCC3)nc3ccccc23)cc1	KCNQ1 inh 7 | KCNQ1 inh valid 118 | CHO Tl flux inactive | KCNQ1 ephys val inactive | KCNQ2 inh 113% | KCNQ1 KCNE1 spec 174%
CCOC(=O)C1CCN(C2=C(NS(=O)(=O)c3ccc(Cl)cc3)C(=O)c3ccccc3C2=O)CC1	KCNQ1 inh 6 | KCNQ1 inh valid 124 | CHO Tl flux 0.32 | KCNQ2 inh 135% | KCNQ1 KCNE1 spec 182%
CS(=O)(=O)N(Cc1ccc(Cl)cc1)c1ccc(C(=O)NCc2ccccn2)cc1	none
COc1ccccc1NC(=O)CN1CCN(CC(=O)Nc2ccccc2F)CC1	none (no result: KCNQ1 inh, KCNK9 block, Kir21 block, KCNQ1 act, hERG rescue)
O=S(=O)(Nc1cccc(-n2cnnn2)c1)c1ccccc1C(F)(F)F	none
CC(C)(CCl)C(=O)Nc1ccc(C(F)(F)F)cc1	KCNQ1 inh 6 | KCNQ1 inh valid 56 | CHO Tl flux inactive | KCNQ2 inh 66% | KCNQ1 KCNE1 spec 68%
COC(=O)c1nccc2c1[nH]c1ccccc12	none
Cc1ccc(S(=O)(=O)N2CCN(C(=O)COC(=O)COc3ccc(Cl)cc3)CC2)c(C)c1	none (no result: KCNQ1 inh, KCNK9 block, Kir21 block, KCNQ1 act, hERG rescue)
Cc1cc(C)c(CSc2ncc(-c3ccc([N+](=O)[O-])cc3)[nH]2)c(C)c1	KCNQ1 inh 16 | KCNQ1 inh valid 140 | CHO Tl flux inactive | KCNQ1 ephys val inactive | KCNQ2 inh 93% | KCNQ1 KCNE1 spec 184%
CCOc1ccccc1NC(=O)Nc1ccc2c(c1)OCO2	none
O=C(c1cnn2c(-c3ccccc3)cc(-c3ccccc3)nc12)N1CCN(Cc2ccccc2)CC1	KCNQ1 inh 7 | KCNQ1 inh valid 130 | CHO Tl flux 0.31 | KCNQ2 inh 154% | KCNQ1 KCNE1 spec active
Cc1cc(C)cc(NC(=S)NCCSc2ccc(Cl)cc2)c1	KCNQ1 inh 10 | KCNQ1 inh valid 110 | CHO Tl flux inactive | KCNQ1 ephys val inactive | KCNQ2 inh 108% | KCNQ1 KCNE1 spec 112%
Cc1ccc2c(C(=O)N3CCN(c4ccccc4)CC3)cc(-c3cccnc3)nc2c1C	KCNQ1 inh 8 | KCNQ1 inh valid 92 | CHO Tl flux inactive | KCNQ1 ephys val inactive | KCNQ2 inh inactive | KCNQ1 KCNE1 spec 192%
CCC(=O)Nc1cccc(-c2cn3ccccc3n2)c1	none
CCC1(C)Cc2ccccc2-c2nc(-c3ccccc3)oc(=O)c21 (centres undefined)	KCNQ1 inh 8 | KCNQ1 inh valid 92 | CHO Tl flux inactive | KCNQ1 ephys val inactive | KCNQ2 inh 102% | KCNQ1 KCNE1 spec 104%
O=C(NNC(=S)Nc1ccc(F)cc1)c1cccc([N+](=O)[O-])c1	none
CC[n+]1c(/C=C2\Sc3ccccc3N2C)ccc2cccc(C)c21	KCNQ1 inh 22 | KCNQ1 inh valid active | CHO Tl flux 0.05 | KCNQ2 inh inactive | KCNQ1 KCNE1 spec inactive
O=C1C(Cl)=C(N2CCCCCC2)C(=O)N1c1ccc(Br)cc1	KCNQ1 inh 6 | KCNQ1 inh valid 85 | CHO Tl flux inactive | KCNQ2 inh 101% | KCNQ1 KCNE1 spec 100%
